Rows were chosen to be rich in hits. Some 4.2% of all compounds tested hit in one or more screens of this group.
Mot1-301 SUMO: SUMOylation pathway inhibition by Mot1-301 growth rescue | S. cerevisiae Mot1-301 growth rescue, ATP luminescence, 38.5C; percent above DMSO median, 100 means doubled | growth rescue, % at 18.8 µM | 320,000 tested, 1% active;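 active = every valid replicate shows activation above 250% relative to neutral control wells; inactive = the rest, any valid replicate at or below 250%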;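 note: OY570 slx delta 5 strain wells were the positive control but not used for scaling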
AI-2 QS mod: modulators of Vibrio harveyi AI-2 quorum sensing system. 300,000 tested, 0.4% active. Vibrio harveyi JMH597 AI-2 luminescence/OD600 ratio, 9 h; hits give low values; strain lacks LuxN and CqsS sensors; 0 = neutral-control median. activity change, % at 7.5 µM; in the data active = activity change below about -75%, passing the limit was not always enough;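 note: luminescence divided by OD600 gain over 9 h not by final OD600 alone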
hERG protect: hERG (human) protection from proarrhythmic block. CHO-hERG, FluxOR thallium flux, dofetilide IC70 present. 310,000 tested, 0.51% active. activation (rescue from dofetilide block), less the hit threshold, % at 10 µM. Q12809. AID 1511;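 active = activation above the mean of controls blocked by dofetilide plus 5 SD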;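 note: thallium influx through hERG after potassium depolarization seen as dye fluorescence rise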
KCNQ1 block: blocks the human KCNQ1 potassium channel; P51787; CHO-K1 KCNQ1, FluxOR thallium flux fluorescence; hits give high values; B-score at 10 µM; 310,000 tested, 1.3% active; AID 2642;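 active = compounds whose thallium flux B-score, printed positive for inhibition, exceeds three library SD while starting fluorescence stays within three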;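 note: channel opened by potassium depolarization with thallium stimulus after 20 min compound exposure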
Target sequence (P51787 whole entry, looked up): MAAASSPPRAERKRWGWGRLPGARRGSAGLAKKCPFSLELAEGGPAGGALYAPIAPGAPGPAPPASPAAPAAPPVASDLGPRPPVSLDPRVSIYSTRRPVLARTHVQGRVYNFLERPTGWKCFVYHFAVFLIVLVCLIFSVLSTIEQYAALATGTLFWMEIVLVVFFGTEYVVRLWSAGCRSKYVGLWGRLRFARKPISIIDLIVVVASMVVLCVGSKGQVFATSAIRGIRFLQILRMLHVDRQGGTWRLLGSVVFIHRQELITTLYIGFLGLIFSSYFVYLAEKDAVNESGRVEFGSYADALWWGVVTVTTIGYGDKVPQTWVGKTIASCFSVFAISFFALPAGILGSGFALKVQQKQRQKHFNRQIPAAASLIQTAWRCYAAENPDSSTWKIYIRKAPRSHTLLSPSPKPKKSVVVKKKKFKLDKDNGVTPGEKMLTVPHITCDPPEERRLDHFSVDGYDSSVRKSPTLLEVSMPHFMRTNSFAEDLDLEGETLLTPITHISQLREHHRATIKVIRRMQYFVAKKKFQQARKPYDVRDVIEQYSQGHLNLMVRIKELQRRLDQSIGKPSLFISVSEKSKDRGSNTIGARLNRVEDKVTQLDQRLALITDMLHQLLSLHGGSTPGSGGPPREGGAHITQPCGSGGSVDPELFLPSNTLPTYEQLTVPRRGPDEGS
KCNQ1 pot: potentiators or activators of human KCNQ1 potassium channel; P51787; CHO-K1 KCNQ1, thallium flux FluxOR fluorescence; hits give high values; B-score at 10 µM; 310,000 tested, 0.35% active;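 active = fluorescence ratio B-score, a plate-corrected score, at least three library SD, with initial intensity B-score within 5 SD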
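Doses: Single concentration per compound, DMSO matched to controls | Test system: KCNQ1-transfected CHO-K1 cells | Timing: 90 min dye loading and 20 min compound exposure, both at room temperature | Measured by: Kinetic FluxOR thallium fluorescence, 10-s 1-Hz baseline, 110-s post-stimulus read | Medium: Assay buffer with matched DMSO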
Cl transport mod: KCC2 (human) Cl- transport modulation; Q9H2X9; KCC2 cells, thallium flux FluoZin-2 fluorescence; B-score of Tl+ flux slope (higher = more flux/activation; lower = inhibition) at 10 µM; 190,000 tested, 2.2% active; AID 1456;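 active = thallium flux slope and its plate-corrected score both differing from the plate sample mean at a set confidence after two filtering rounds, in either direction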;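 note: slope of fluorescence scaled to starting intensity during 10 to 20 s after thallium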
Active calls of the source: *; i = inactive; ? = inconclusive; nt = no result given.

SMILES	Mot1-301 SUMO	AI-2 QS mod	hERG protect	KCNQ1 block	KCNQ1 pot	Cl transport mod
COC(=O)c1sc(NC(=O)COc2cccc3ccccc23)nc1C	19	35	9.0*	i	i	0.62
COc1ccccc1NC(=O)C(=O)NNC(=O)c1ccco1	-19	-32	22*	i	16*	8.3*
Cc1onc(-c2ccccc2)c1C(=O)NCCCc1ccccc1	14	nt	nt	nt	nt	nt
COc1ccc(C(=O)NNC(=S)NC(=O)/C=C/c2cccs2)cc1	-8	?	-12	i	i	13*
Cc1nc2ccc(S(=O)(=O)NCC(=O)N3CCN(c4ccccc4)CC3)cc2s1	0	23	-1	i	i	-1.4
NC(=S)Nn1c(CCC(=O)O)ccc1-c1ccccc1	10	29	-7	i	i	0.43
Cc1csc(NC(=O)c2ccc(Cn3nc(C)c(Br)c3C)o2)n1	152	18	-23	i	i	nt
Cc1cc(Cl)ccc1NC(=S)NCCC(c1ccccc1)c1ccccc1	-36	9	-13	11*	i	nt
O=C(NC(=S)Nc1cccnc1)c1cc2ccccc2o1	3	25	15*	i	23*	88*
COc1ccc(NC(=S)N/N=C/c2cccn2Cc2ccc(F)cc2Cl)cc1	-19	20	-5	i	i	3.8*
N#CCC(=O)Nc1ccc(C(=O)N2CCN(c3ccccn3)CC2)cc1	-1	23	-5	i	i	nt
CC(C)CC(NC(=O)c1ccc(Cl)cc1Cl)C(=O)O (configuration not stated)	271*	22	-5	i	i	nt
Cn1c(=O)c([N+](=O)[O-])c(NCCc2ccccc2)c2ccccc21	-6	6	-3	i	i	-0.0049
NC(=O)C1CCN(C(=O)CN(c2ccc3c(c2)OCCO3)S(=O)(=O)c2ccccc2)CC1	-15	33	-5	i	i	nt
N#CCSc1ncnc2sc3c(c12)CCC3	2	16	-8	i	i	0.3
Clc1ccc(-n2nnnc2Sc2ncnc3sccc23)cc1	578*	14	-9	i	i	-0.12
COc1ccc(-c2nnn(Cc3ccccc3F)n2)cc1	429	-30	-7	i	i	-0.21
Cc1c(-c2ccn[nH]2)cc(NC(=O)c2ccc(Cl)cc2)c(=O)n1N	-14	14	5.0*	i	i	-0.25
Cc1ccc(S(=O)(=O)Nc2cc(Cl)c(O)c3ncccc23)cc1	-16	-227*	-5	i	i	nt
O=C(NC(=S)NNC(=O)c1cccs1)c1ccc(Br)o1	-22	-88*	5	i	i	15*
O=C(Nc1ccc(CN2CCCCC2)cc1)Nc1ccc(Br)cc1Cl	nt	38	-11	i	i	nt
NC(=O)C1CCN(CC(=O)Nc2cc(Cl)ccc2Oc2ccccc2)CC1	321*	9	-6	i	i	-0.55
CCOC(=O)N1CCN(C(=O)COC(=O)c2cc(Cl)c(O)c(Cl)c2)CC1	-8	42	8.1*	i	i	-0.4
Cc1ccc(NC(=O)C(C)c2cccc(C(=O)c3ccccc3)c2)cc1O (configuration not stated)	10	3	-15	8*	i	-2.7
O=C(CCN1CCOCC1)NNC(=S)NC(=O)c1ccc(Br)cc1	22	49	-18	6*	i	1.4
COc1ccc(C)cc1NC(=O)c1cc2c(=O)n3ccccc3nc2n1C	nt	8	50*	i	i	0.85
O=C(c1ccc(Cl)cc1)N1N=CCC1(O)c1ccc(Cl)cc1 (configuration not stated)	8	19	-14	i	i	nt
COC(=O)C1CCN(C(=O)COC(=O)CC(NC(N)=O)c2ccc(Cl)cc2)CC1 (configuration not stated)	0	19	-10	i	i	0.84
